Experimental findings from ChEMBL document CHEMBL4020727, “Synthesis and biological evaluation of largazole zinc-binding group analogs” (Bioorg Med Chem, 2017) are described below.

Test [1] deals with Histone deacetylase 5 (Homo sapiens) (UniProt Q9UQL6). The test is described as follows: Inhibition of full length N-terminal GST-tagged human HDAC5 expressed in baculovirus infected Sf9 insect cells using BPS HDAC class 2a substrate at 10 uM after 30 mins by fluorescence assay relative to control. In short, it runs like this: (§1)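 Run by a contract lab. Compound incubated with HDAC enzyme, substrate, bovine serum albumin and HDAC buffer in duplicate for 30 min at 37 °C. Quenched with HDAC developer, 15 min at room temperature, fluorescence read at ex 360/em 460 nm. Activity taken as (F−Fb)/(Ft−Fb) against blank and solvent control wells; IC50 from curve fitting.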
Chain of Histone deacetylase 5 (Homo sapiens) (Q9UQL6 whole entry): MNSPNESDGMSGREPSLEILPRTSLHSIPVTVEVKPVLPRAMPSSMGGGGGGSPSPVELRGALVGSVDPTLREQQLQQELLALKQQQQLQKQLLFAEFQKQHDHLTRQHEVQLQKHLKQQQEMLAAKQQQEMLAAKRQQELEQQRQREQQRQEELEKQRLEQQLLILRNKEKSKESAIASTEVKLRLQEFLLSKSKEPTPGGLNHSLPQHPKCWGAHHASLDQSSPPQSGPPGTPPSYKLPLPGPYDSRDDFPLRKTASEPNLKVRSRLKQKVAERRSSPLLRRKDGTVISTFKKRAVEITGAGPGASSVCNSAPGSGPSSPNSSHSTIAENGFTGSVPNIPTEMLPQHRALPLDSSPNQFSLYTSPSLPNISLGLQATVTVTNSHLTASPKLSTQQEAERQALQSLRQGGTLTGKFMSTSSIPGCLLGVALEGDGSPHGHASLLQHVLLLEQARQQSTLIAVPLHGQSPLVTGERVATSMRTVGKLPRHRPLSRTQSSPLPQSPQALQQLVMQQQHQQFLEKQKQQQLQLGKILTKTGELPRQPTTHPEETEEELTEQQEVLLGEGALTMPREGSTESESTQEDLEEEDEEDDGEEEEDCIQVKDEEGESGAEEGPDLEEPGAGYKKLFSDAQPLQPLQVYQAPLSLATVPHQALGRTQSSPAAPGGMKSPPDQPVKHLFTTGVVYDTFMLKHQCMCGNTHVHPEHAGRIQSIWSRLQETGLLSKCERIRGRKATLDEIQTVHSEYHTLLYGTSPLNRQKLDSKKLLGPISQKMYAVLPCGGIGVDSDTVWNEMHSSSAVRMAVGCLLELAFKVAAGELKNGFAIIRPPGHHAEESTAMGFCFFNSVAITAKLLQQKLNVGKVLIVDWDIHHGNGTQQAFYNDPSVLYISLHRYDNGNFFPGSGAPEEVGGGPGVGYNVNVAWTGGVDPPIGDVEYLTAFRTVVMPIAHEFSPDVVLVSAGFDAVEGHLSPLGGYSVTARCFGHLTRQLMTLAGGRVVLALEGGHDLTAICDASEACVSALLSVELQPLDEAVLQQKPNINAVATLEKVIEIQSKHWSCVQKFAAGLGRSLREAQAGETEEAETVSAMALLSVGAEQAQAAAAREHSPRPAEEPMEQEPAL

In test [2] the test system is MDA-MB-231. In words: Cytotoxicity against human MDA-MB-231 cells assessed as change in cell viability at 10 uM after 48 hrs by MTT assay. In kind it is functional, cell-based. In short, it runs like this:
(§2)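 Cells grown in DMEM with 10% FBS, 37 °C, 5% CO2; 1 × 10^4 cells per well plated and left 24 h, then exposed to a range of compound concentrations or vehicle (1% EtOH) for 48 h. Viability read by MTT.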
(Tetrazolium dyes change colour on reduction, which living cells bring about.)

Test [3] concerns the target Histone deacetylase 2 (Homo sapiens, UniProt Q92769). In words: Inhibition of full length C-terminal FLAG-tagged human HDAC2 expressed in baculovirus infected Sf9 insect cells using BPS HDAC substrate 3 at 10 uM after 30 mins by fluorescence assay relative to control. In short, it runs like this:
as §1

Test [4] concerns the target Histone deacetylase 1 (Homo sapiens, UniProt Q13547). In words: Inhibition of recombinant full length C-terminal His/FLAG-tagged human HDAC1 expressed in baculovirus infected Sf9 insect cells using BPS HDAC substrate 3 at 10 uM after 30 mins by fluorescence assay relative to control. Put shortly: as §1
Test [5] has as its target Histone deacetylase 3/Nuclear receptor corepressor 2 (HDAC3/NCoR2) (Homo sapiens) (UniProt O15379+Q9Y618). The test is described as follows: Inhibition of full length human C-terminal His-tagged HDAC3/N-terminal GST-tagged NCOR2 (395 to 489 residues) expressed in baculovirus infected Sf9 insect cells using BPS HDAC substrate 3 at 10 uM after 30 mins by fluorescence assay relative to control. Put shortly: as §1

The target in test [6] is T1, Histone deacetylase 8 (Homo sapiens) (UniProt Q9BY41).
T1 sequence (whole entry): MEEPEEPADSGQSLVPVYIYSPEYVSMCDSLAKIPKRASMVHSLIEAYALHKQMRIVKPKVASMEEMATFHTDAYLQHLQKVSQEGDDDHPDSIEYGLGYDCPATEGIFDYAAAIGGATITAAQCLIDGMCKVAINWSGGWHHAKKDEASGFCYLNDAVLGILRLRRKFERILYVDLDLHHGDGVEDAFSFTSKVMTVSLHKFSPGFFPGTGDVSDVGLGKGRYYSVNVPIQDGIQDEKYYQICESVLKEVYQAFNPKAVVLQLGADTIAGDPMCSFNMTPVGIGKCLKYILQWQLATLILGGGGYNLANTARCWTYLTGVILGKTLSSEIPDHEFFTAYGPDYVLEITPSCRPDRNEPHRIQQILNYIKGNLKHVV
The test is described as follows: Inhibition of full length C-terminal His-tagged human HDAC8 expressed in baculovirus infected Sf9 insect cells using BPS HDAC class 2a substrate at 10 uM after 30 mins by fluorescence assay relative to control. Put shortly:
as §1

The subject of test [7] is HCT-116. In words: Cytotoxicity against human HCT116 cells assessed as change in cell viability at 10 uM after 48 hrs by MTT assay. The test is classed as functional, cell-based. Put shortly: as §2
The target of test [8] is T2, Protein deacetylase HDAC6 (Homo sapiens) (UniProt Q9UBN7).
T2 sequence (whole entry): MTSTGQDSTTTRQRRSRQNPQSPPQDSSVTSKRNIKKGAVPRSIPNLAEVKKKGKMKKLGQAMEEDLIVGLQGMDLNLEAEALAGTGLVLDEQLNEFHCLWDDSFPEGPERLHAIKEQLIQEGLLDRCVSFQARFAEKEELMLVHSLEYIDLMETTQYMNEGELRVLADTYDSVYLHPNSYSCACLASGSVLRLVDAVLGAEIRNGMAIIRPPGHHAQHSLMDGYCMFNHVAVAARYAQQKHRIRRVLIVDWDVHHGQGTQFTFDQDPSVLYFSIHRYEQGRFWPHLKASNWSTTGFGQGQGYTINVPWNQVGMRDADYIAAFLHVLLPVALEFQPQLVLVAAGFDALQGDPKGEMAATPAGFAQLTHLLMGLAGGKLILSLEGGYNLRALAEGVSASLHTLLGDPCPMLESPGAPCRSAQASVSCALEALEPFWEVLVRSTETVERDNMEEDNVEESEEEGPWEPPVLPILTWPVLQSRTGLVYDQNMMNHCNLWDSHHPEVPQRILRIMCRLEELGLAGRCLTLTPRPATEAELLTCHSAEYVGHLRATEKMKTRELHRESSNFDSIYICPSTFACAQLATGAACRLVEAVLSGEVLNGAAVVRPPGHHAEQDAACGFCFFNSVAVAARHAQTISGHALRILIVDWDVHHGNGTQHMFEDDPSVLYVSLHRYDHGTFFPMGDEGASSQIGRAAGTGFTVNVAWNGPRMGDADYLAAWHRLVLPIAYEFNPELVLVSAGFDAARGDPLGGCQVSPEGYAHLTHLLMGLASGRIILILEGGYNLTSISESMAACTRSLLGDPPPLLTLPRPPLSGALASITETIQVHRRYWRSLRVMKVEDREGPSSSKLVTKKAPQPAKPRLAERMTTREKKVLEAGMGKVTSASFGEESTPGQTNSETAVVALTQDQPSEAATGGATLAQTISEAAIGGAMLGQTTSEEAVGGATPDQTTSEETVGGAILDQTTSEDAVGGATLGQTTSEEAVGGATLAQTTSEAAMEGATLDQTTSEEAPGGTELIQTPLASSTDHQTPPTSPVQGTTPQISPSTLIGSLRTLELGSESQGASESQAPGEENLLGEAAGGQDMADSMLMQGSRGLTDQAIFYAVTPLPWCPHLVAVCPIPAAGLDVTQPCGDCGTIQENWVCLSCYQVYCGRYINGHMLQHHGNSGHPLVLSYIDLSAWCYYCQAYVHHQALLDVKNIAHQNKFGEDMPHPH
In words: Inhibition of full length N-terminal GST-tagged human HDAC6 expressed in baculovirus infected Sf9 insect cells using HDAC substrate 3 after at 10 uM 30 mins by fluorescence assay relative to control. In short, it runs like this: as §1

Test [9] deals with T3, Polyamine deacetylase HDAC10 (Homo sapiens) (UniProt Q969S8).
T3 sequence (whole entry): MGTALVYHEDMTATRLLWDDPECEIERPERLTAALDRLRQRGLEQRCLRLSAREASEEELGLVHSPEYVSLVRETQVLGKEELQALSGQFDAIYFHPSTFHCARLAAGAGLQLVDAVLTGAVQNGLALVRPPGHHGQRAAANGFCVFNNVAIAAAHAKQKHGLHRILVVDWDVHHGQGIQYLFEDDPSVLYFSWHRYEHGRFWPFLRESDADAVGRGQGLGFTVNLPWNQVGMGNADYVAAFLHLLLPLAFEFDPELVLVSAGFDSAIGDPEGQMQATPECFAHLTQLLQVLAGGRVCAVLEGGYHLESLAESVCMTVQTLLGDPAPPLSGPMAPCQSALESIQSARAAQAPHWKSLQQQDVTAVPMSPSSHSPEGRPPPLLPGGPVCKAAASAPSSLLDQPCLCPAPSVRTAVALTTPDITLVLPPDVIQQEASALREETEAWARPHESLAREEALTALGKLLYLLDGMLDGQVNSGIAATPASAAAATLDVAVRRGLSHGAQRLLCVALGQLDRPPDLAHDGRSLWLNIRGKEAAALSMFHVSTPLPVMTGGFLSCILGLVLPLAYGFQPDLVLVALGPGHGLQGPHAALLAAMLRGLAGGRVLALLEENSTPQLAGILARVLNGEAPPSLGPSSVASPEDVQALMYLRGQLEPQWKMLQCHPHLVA
The test is described as follows: Inhibition of N-terminal GST-tagged/C-terminal His-tagged human HDAC10 (1 to 481 residues) expressed in baculovirus infected Sf9 insect cells using BPS HDAC substrate 3 at 10 uM after 30 mins by fluorescence assay relative to control. Put shortly: as §1

Test [10] has as its target Histone deacetylase 3/Nuclear receptor corepressor 2 (HDAC3/NCoR2) (Homo sapiens, UniProt O15379). The test is described as follows: Inhibition of full length human C-terminal His-tagged HDAC3/N-terminal GST-tagged NCOR2 (395 to 489 residues) expressed in baculovirus infected Sf9 insect cells using BPS HDAC substrate 3 after 30 mins by fluorescence assay. Put shortly:
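Run by a contract lab. Compound incubated with HDAC enzyme, substrate, bovine serum albumin and HDAC buffer in duplicate for 30 min at 37 °C. Activity taken as (F−Fb)/(Ft−Fb) against blank and solvent control wells; IC50 from curve fitting.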

For test [11], the species on record is Homo sapiens. In words: Inhibition of class 1 HDAC in human HCT116 cells assessed as hyperacetylation of histone H3 (Lys9/14) measured at 8 hrs post treatment by immunoblot analysis. In kind it is cell-based. In short, it runs like this: (§3)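 Cells in DMEM/10% FBS; 4 × 10^5 cells seeded in 60-mm dishes overnight, then treated for 8 h with 0–10 μM (final) compound or vehicle (1% EtOH). Whole-cell lysates loaded at equal protein (BCA), run on SDS-PAGE, blotted to PVDF and probed with anti-acetyl histone H3 (Lys9/14); β-actin also probed. Chemiluminescent detection.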

The species named for test [12] is Homo sapiens. In words: Inhibition of class 1 HDAC in human MDA-MB-231 cells assessed as hyperacetylation of histone H3 (Lys9/14) measured at 8 hrs post treatment by immunoblot analysis. The test is classed as cell-based. In short, it runs like this: as §3
For test [13], the system named is MDA-MB-231. In words: Cytotoxicity against human MDA-MB-231 cells assessed as reduction in cell viability after 48 hrs by MTT assay. In kind it is functional, cell-based. The conditions noted are these: MDA-MB-231, 48 h. In short, it runs like this:
as §2

Test [14] has as its system HCT-116. In words: Cytotoxicity against human HCT116 cells assessed as reduction in cell viability after 48 hrs by MTT assay. In kind it is functional, cell-based. The following applies: HCT-116, 48 h. In short, it runs like this: as §2
Test [15] has as its target Histone deacetylase 5 (Homo sapiens) (UniProt Q9UQL6). In words: Inhibition of full length N-terminal GST-tagged human HDAC5 expressed in baculovirus infected Sf9 insect cells using BPS HDAC class 2a substrate at 1 uM after 30 mins by fluorescence assay relative to control. In short, it runs like this:
(§4)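 Run by a contract lab. Compound incubated with HDAC enzyme, HDAC substrate, BSA and HDAC buffer, in duplicate, at 37 °C for 30 min. Quenched with HDAC developer, then 15 min at room temperature. Fluorescence read at ex 360/em 460 nm. Percent activity = (F−Fb)/(Ft−Fb), using blank and solvent-control wells. IC50 from curve fitting.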

For test [16], the target named is T4, Polyamine deacetylase HDAC10 (Homo sapiens, UniProt Q969S8).
T4 sequence (Q969S8 whole entry): T3 sequence (whole entry)
In words: Inhibition of N-terminal GST-tagged/C-terminal His-tagged human HDAC10 (1 to 481 residues) expressed in baculovirus infected Sf9 insect cells using BPS HDAC substrate 3 after 30 mins by fluorescence assay. Put shortly: as §4

The structures appear in SMILES notation. Activity calls are given as the source filed them. The calls are words filed in the database; no cut-off is given here. A value given as a limit tells only on which side of the number the result lay.

Chain of Histone deacetylase 1 (Q13547 whole entry, the tested form may be a part): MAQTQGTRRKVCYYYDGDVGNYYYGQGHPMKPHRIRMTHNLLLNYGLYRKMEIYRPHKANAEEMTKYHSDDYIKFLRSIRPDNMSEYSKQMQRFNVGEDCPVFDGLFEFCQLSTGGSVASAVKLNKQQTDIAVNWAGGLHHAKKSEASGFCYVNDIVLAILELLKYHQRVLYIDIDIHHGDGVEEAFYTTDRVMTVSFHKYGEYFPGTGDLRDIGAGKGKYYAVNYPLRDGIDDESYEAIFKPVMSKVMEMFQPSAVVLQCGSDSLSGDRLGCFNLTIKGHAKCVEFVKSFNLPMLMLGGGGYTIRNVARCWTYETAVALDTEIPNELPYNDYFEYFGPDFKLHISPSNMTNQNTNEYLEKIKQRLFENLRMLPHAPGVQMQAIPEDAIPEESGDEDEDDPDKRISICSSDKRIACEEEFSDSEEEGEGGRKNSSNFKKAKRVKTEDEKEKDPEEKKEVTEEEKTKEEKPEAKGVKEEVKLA
Chain of Histone deacetylase 2 (Q92769 whole entry): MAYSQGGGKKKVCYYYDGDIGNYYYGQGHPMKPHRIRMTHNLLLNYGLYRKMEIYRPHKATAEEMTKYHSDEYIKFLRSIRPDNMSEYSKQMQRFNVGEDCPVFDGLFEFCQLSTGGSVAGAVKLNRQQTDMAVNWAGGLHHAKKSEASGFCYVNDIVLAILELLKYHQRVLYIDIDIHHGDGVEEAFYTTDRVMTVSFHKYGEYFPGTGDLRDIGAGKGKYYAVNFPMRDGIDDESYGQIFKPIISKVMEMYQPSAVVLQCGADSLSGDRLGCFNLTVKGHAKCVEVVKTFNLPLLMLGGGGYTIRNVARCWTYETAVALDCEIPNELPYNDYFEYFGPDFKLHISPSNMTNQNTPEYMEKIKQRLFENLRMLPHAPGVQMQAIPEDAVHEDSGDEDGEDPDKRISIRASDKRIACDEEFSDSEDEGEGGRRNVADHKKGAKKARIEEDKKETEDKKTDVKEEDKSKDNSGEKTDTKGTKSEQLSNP
Chain of Histone deacetylase 3/Nuclear receptor corepressor 2 (HDAC3/NCoR2) (O15379 whole entry, the tested form may be a part): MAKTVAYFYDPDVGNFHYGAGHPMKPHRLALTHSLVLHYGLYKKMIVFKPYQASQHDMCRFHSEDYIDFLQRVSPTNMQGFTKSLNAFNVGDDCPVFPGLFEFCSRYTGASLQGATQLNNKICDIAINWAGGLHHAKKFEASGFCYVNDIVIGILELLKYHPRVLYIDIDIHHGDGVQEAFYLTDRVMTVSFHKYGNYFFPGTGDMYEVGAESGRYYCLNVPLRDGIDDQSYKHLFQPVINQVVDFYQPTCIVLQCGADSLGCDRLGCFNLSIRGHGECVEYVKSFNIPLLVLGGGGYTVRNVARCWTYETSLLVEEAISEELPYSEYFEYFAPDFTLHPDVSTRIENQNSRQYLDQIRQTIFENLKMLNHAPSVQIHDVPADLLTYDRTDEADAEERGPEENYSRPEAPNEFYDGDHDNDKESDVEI
Chain of Histone deacetylase 3/Nuclear receptor corepressor 2 (HDAC3/NCoR2) (Q9Y618 whole entry, further chain, the tested form may be a part): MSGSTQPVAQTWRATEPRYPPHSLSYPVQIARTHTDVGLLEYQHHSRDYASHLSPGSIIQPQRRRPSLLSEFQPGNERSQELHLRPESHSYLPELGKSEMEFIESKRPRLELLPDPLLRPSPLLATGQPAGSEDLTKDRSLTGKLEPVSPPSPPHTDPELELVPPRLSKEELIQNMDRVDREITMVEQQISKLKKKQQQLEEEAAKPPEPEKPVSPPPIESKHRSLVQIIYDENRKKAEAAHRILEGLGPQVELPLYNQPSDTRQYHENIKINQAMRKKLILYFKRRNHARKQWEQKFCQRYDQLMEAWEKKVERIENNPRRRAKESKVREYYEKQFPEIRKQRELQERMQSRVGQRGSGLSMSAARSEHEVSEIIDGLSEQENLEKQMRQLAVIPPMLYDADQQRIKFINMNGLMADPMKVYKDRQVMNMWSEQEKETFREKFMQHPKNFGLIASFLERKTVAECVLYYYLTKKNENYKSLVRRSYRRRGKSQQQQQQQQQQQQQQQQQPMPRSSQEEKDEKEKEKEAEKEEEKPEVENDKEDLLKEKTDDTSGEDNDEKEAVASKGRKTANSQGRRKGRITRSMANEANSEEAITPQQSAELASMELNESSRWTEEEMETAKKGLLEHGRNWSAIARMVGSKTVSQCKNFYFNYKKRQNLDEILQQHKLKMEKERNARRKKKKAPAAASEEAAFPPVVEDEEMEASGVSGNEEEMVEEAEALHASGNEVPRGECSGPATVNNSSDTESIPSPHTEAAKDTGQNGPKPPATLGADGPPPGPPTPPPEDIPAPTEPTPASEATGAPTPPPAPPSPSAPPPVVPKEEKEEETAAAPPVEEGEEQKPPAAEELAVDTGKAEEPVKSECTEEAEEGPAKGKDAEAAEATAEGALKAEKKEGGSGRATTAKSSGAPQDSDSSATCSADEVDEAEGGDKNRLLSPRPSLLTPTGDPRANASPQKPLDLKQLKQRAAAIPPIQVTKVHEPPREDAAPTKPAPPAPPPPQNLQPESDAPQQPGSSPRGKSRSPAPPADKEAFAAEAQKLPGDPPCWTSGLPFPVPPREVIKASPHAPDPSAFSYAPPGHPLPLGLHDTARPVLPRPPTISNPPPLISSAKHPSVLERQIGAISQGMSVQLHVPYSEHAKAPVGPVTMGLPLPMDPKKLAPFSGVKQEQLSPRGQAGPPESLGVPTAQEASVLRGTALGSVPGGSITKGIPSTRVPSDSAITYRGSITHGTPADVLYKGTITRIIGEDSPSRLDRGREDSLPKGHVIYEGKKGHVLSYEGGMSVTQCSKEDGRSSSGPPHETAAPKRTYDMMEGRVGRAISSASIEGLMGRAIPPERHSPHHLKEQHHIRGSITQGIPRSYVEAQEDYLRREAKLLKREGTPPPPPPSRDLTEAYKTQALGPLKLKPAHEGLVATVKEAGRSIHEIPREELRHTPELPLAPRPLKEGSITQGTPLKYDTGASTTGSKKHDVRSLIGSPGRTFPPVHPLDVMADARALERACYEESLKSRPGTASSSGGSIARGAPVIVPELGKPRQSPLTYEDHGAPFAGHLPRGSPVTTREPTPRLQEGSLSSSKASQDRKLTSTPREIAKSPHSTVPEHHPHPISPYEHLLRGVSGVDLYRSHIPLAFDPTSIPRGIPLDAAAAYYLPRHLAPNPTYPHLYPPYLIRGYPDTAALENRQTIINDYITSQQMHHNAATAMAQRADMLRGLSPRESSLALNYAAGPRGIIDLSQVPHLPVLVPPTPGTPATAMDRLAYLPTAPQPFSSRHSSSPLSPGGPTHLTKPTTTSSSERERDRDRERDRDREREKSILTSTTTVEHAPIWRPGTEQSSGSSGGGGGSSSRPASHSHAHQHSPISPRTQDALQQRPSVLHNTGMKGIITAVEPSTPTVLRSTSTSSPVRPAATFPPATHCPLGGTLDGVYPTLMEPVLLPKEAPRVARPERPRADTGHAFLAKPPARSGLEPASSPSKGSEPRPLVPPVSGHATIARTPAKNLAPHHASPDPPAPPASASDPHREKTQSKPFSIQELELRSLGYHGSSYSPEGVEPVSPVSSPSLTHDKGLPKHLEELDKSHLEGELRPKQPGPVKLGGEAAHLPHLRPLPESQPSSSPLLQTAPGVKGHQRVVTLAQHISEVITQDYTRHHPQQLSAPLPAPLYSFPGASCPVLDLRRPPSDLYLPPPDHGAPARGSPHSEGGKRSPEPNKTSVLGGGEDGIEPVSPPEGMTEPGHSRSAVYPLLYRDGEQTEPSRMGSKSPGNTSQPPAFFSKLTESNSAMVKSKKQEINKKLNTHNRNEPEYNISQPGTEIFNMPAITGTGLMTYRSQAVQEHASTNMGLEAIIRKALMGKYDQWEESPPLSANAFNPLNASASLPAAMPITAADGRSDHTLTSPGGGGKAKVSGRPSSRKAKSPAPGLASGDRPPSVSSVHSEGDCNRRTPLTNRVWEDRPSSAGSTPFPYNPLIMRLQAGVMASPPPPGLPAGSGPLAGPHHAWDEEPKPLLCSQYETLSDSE

What is called inhibition is the share of the control response that was lost under treatment. As to `CC(C)[C@@H]1NC(=O)[C@]2(C)CSC(=N2)c2csc(n2)CNC(=O)C[C@@H](/C=C/CCC(=O)O)OC1=O`, the inhibition is < 15% in [1]; < 15% in test [3]; < 15% in test [4]; < 15% in test [5]; 20% in test [6]; 17% in test [8]. The same compound displayed an inhibition in [9] of 19%. Further, the outcome in [2] and in test [7] was inactive.
What is called IC50 is the concentration needed to halve the response being measured. In the case of `CCC(=O)CC/C=C/[C@@H]1CC(=O)NCc2nc(cs2)C2=N[C@@](C)(CS2)C(=O)N[C@@H](C(C)C)C(=O)O1`, the inhibition in [1] was < 15%; in test [3] it was 24%; in [4], 30%; in [6] it was < 15%; in test [8] it was < 15%; in test [9], 49%. Moreover, the outcome in [2] and in [7] was inactive. This compound also showed an IC50 in [10] of 8000 nM.
Regarding `CCC/C=C/[C@@H]1CC(=O)NCc2nc(cs2)C2=N[C@@](C)(CS2)C(=O)N[C@@H](C(C)C)C(=O)O1`, the inhibition in [1] is < 15%; in [3] it was < 15%; in [4], < 15%; in [5], < 15%; in test [6], 24%; in test [8] it was < 15%. Besides, the inhibition in test [9] is < 15%. In addition, the result in test [2] and in test [7] was inactive.
Turning to `CC(C)[C@@H]1NC(=O)[C@]2(C)CSC(=N2)c2csc(n2)CNC(=O)C[C@@H](/C=C/CCN)OC1=O`, the inhibition in test [1], in test [3], in test [4], in test [5], in test [6] and in [8] was < 15% in each case. For the same compound, the inhibition in test [9] was < 15%. Besides, the result in test [2] and in [7] was inactive.
As to `CC(=O)CC(=O)NC/C=C/[C@@H]1CC(=O)NCc2nc(cs2)C2=N[C@@](C)(CS2)C(=O)N[C@@H](C(C)C)C(=O)O1`, the inhibition in test [1] is < 15%; in test [3], < 15%; in test [4] it was < 15%; in [5], < 15%; in test [6], < 15%; in test [8], 22%. In test [9], the inhibition was < 15%. The result in [2] and in test [7] was inactive.
`CCCCCCCC(=O)SCC/C=C/[C@@H]1CC(=O)NCc2nc(cs2)C2=N[C@@](C)(CS2)C(=O)N[C@@H](C(C)C)C(=O)O1` [LARGAZOLE]: the inhibition entry in test [11] and in test [12] was “Dose-dependent effect” in each case. The half-inhibitory concentration (IC50) in [13] is 1.6 nM; in [14], 20 nM.
As to `CC(C)[C@@H]1NC(=O)[C@]2(C)CSC(=N2)c2csc(n2)CNC(=O)C[C@@H](/C=C/CCS)OC1=O`, the inhibition in [15] is < 15%. Half-maximal inhibition in test [16] (IC50) was put at 0.5 nM.
